Assay results as given in ChEMBL document CHEMBL1127568, “A new series of PDGF receptor tyrosine kinase inhibitors: 3-substituted quinoline derivatives” (J Med Chem, 1994).

Experiments:
[1] = target: T1, Platelet-derived growth factor receptor (Homo sapiens, UniProt P09619+P16234); experiment: Inhibition of isolated human PDGF receptor phosphorylation; assay type: protein-complex assay
[2] = target: Epidermal growth factor receptor (Homo sapiens, UniProt P00533); experiment: Concentration required to inhibit phosphorylation of isolated human epidermal growth factor tyrosine kinase receptor by 50%
Epidermal growth factor receptor, sequence (P00533 whole entry): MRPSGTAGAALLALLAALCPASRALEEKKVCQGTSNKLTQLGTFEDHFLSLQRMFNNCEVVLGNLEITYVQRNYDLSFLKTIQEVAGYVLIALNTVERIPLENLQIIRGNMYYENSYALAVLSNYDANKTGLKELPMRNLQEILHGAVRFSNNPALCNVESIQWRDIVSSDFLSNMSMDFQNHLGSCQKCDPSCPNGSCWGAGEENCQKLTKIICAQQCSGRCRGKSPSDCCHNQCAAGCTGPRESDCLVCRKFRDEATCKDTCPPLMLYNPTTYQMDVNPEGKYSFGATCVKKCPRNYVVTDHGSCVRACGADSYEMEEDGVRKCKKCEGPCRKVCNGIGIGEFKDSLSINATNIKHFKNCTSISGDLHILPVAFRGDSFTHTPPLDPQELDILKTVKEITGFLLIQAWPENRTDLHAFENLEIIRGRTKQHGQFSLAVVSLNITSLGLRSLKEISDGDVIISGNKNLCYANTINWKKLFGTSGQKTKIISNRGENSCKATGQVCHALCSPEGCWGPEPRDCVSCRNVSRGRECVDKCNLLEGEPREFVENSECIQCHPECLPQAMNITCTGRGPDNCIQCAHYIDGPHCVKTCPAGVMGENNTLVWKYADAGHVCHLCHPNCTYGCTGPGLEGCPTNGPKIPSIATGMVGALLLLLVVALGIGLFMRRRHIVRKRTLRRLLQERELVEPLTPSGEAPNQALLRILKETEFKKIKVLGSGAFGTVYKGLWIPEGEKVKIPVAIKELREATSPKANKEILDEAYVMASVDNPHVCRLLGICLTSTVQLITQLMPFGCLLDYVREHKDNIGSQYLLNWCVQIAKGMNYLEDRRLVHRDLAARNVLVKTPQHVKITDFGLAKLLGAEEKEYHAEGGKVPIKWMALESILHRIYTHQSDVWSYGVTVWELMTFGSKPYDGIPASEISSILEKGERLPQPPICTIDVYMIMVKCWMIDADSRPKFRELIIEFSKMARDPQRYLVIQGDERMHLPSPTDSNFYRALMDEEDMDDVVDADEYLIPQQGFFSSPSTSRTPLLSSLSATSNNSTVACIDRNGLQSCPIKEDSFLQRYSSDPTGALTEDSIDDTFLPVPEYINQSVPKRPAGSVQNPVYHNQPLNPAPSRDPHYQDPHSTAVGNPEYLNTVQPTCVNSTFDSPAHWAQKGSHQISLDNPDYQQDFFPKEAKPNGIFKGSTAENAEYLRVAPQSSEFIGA

[3] = target: T1, Platelet-derived growth factor receptor; experiment: Inhibition of human PDGF receptor phosphorylation; 0.04-0.07; assay type: protein-complex assay
Procedure, shortened: (§1)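 Receptor from quiescent NIH 3T3 cell lysates (24 h in 0.5% calf serum before lysis), stimulated with 10 ng/mL PDGF for 30 min at 4 °C, then immunoprecipitated with anti-PDGF receptor antibody on Protein A beads. Compound pre-incubated 10 min at 4 °C in 50 mM Tris, 10 mM MnCl2, pH 7.5. At least two dose-response assays per compound.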

[4] = target: T1, Platelet-derived growth factor receptor; experiment: Inhibition of human PDGF receptor phosphorylation; 0.1-0.25; assay type: protein-complex assay
Procedure, shortened: (§2)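 PDGF receptor from NIH 3T3 cell lysates (cells made quiescent 24 h in 0.5% calf serum), stimulated with 10 ng/mL PDGF for 30 min at 4 °C and immunoprecipitated on Protein A beads. Each compound ran in at least two dose-response assays.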

[5] = target: T1, Platelet-derived growth factor receptor; experiment: Inhibition of human PDGF receptor phosphorylation; 0.09-0.2; assay type: protein-complex assay; procedure, shortened: as §2
[6] = target: T1, Platelet-derived growth factor receptor; experiment: Inhibition of human PDGF receptor phosphorylation; 0.001-0.005; assay type: protein-complex assay; procedure, shortened: as §2
[7] = target: T1, Platelet-derived growth factor receptor; experiment: Inhibition of human PDGF receptor phosphorylation; 2-10; assay type: protein-complex assay; procedure, shortened: as §2
[8] = target: T1, Platelet-derived growth factor receptor; experiment: Inhibition of human PDGF receptor phosphorylation; 0.02-0.03; assay type: protein-complex assay; procedure, shortened: as §2
[9] = target: T1, Platelet-derived growth factor receptor; experiment: Inhibition of human PDGF receptor phosphorylation; 0.2-0.25; assay type: protein-complex assay; procedure, shortened: as §2
[10] = target: T1, Platelet-derived growth factor receptor; experiment: Inhibition of human PDGF receptor phosphorylation; 0.2-0.4; assay type: protein-complex assay; procedure, shortened: as §2
[11] = target: T1, Platelet-derived growth factor receptor; experiment: Inhibition of human PDGF receptor phosphorylation; 1-2; assay type: protein-complex assay; procedure, shortened: as §2
[12] = target: T1, Platelet-derived growth factor receptor; experiment: Inhibition of human PDGF receptor phosphorylation; 0.02-0.08; assay type: protein-complex assay
[13] = target: T1, Platelet-derived growth factor receptor; experiment: Inhibition of human PDGF receptor phosphorylation; 0.035-0.06; assay type: protein-complex assay; procedure, shortened: as §2
[14] = target: T1, Platelet-derived growth factor receptor; experiment: Inhibition of human PDGF receptor phosphorylation; 0.1-0.2; assay type: protein-complex assay; procedure, shortened: as §2
[15] = target: T1, Platelet-derived growth factor receptor; experiment: Inhibition of human PDGF receptor phosphorylation; 0.015-0.03; assay type: protein-complex assay; procedure, shortened: as §2
[16] = target: T1, Platelet-derived growth factor receptor; experiment: Inhibition of human PDGF receptor phosphorylation; 0.07-0.15; assay type: protein-complex assay
[17] = target: T1, Platelet-derived growth factor receptor; experiment: Inhibition of human PDGF receptor phosphorylation; 0.2-0.8; assay type: protein-complex assay; procedure, shortened: as §1
[18] = target: T1, Platelet-derived growth factor receptor; experiment: Inhibition of human PDGF receptor phosphorylation; 0.1-0.5; assay type: protein-complex assay; procedure, shortened: as §2
[19] = target: T1, Platelet-derived growth factor receptor; experiment: Inhibition of human PDGF receptor phosphorylation; 0.025-0.03; assay type: protein-complex assay; procedure, shortened: as §2
[20] = target: cAMP-dependent protein kinase (PKA) (Homo sapiens, UniProt P22694+P17612+P22612); experiment: Test for the inhibition of protein kinase A; assay type: protein assay
[21] = target: T1, Platelet-derived growth factor receptor; experiment: Inhibition of human PDGF receptor phosphorylation; 2-8; assay type: protein-complex assay; procedure, shortened: as §2
[22] = target: T1, Platelet-derived growth factor receptor; experiment: Inhibition of human PDGF receptor phosphorylation; 0.04-0.08; assay type: protein-complex assay; procedure, shortened: as §2
[23] = target: T1, Platelet-derived growth factor receptor; experiment: Inhibition of human PDGF receptor phosphorylation; 0.7-5; assay type: protein-complex assay; procedure, shortened: as §2

IC50 [1] [µM]	IC50 [2] [µM]	SMILES	other results
> 50	> 20	COc1ccc(-c2cnc3cc(OC)c(OC)cc3c2)c(OC)c1	–
–	> 20	COc1cc2cc(OCc3ccccc3)cnc2cc1OC	IC50 [3]: 0.07 µM
–	> 20	COc1ccc(-c2cnc3cc(OC)c(OC)cc3c2)s1	IC50 [4]: 0.25 µM
> 50	> 20	COc1cc2cc(-c3ccc(-c4ccccc4)cc3)cnc2cc1OC	–
–	> 20	COc1cc2cc(-c3ccc(F)c(F)c3)cnc2cc1OC	IC50 [5]: 0.2 µM
–	> 20	COc1cc2cc(/C=C/c3ccccc3)cnc2cc1OC	IC50 [6]: 0.005 µM
–	> 20	COc1ccc(-c2cnc3cc(OC)c(OC)cc3c2)cc1OC	IC50 [7]: 10 µM
> 50	> 20	COc1cc2cc(N)cnc2cc1OC	–
1	> 20	COc1cc2cc(-c3sccc3Cl)cnc2cc1OC	–
> 50	> 20	COc1cc2cc([N+](=O)[O-])cnc2cc1OC	–
–	> 20	COc1cc2cc(-c3ccc(O)cc3)cnc2cc1OC	IC50 [8]: 0.03 µM
–	> 20	c1ccc2ncc(-c3ccsc3)cc2c1	IC50 [9]: 0.25 µM
> 50	> 25	COc1ccc2cc(-c3cccnc3)cnc2c1OC	–
–	> 20	Cc1cc(C)c2cc(-c3ccsc3)cnc2c1	IC50 [6]: 0.005 µM
–	> 20	COc1cc2cc(-c3cc(F)c(OC)c(F)c3)cnc2cc1OC	IC50 [10]: 0.4 µM
–	> 20	Clc1cc2cc(-c3ccsc3)cnc2cc1Cl	IC50 [11]: 2 µM

IC50 [1] [µM]	IC50 [2] [µM]	SMILES	other results
2	> 20	COc1cc2cc(-c3ccccc3OC)cnc2cc1OC	–
–	> 20	COc1cc2cc(NCc3ccccc3)cnc2cc1OC	IC50 [12]: 0.08 µM
–	> 20	COc1cc2cc(-c3ccc(F)cc3)cnc2cc1OC	IC50 [13]: 0.06 µM
–	–	CCOC(=O)c1ccc(-c2cnc3cc(OC)c(OC)cc3c2)cc1	IC50 [14]: 0.2 µM
–	> 20	COc1cc2cc(-c3ccc(=O)[nH]c3)cnc2cc1OC	IC50 [15]: 0.03 µM
–	> 20	COc1cc2cc(-c3ccccc3)cnc2cc1OC	IC50 [16]: 0.15 µM
0.02	–	Fc1cccc2ncc(-c3ccsc3)cc12	–
–	> 20	C(=C\c1cnc2ccccc2c1)/c1ccccc1	IC50 [14]: 0.2 µM
–	> 20	COc1ccc(CCc2cnc3cc(OC)c(OC)cc3c2)cc1	IC50 [17]: 0.8 µM
–	> 20	COc1cc2cc(C3CCCC3)cnc2cc1OC	IC50 [18]: 0.5 µM
–	> 20	COc1cc(OC)c2cc(-c3ccsc3)cnc2c1	IC50 [19]: 0.03 µM; IC50 [20]: > 200 µM
> 50	> 20	COc1cc2cc(-c3cc(OC)c(OC)c(OC)c3)cnc2cc1OC	–
–	> 20	c1ccc2ncc(-c3c[nH]c4ccccc34)cc2c1	IC50 [21]: 8 µM
–	> 20	COc1cc2cc(-c3cccs3)cnc2cc1OC	IC50 [22]: 0.08 µM
–	–	COc1cc2cc(-c3ccc(C(=O)O)cc3)cnc2cc1OC	IC50 [23]: 5 µM
> 30	> 20	COc1cc2cc(-c3ccc(OCc4ccccc4)cc3)cnc2cc1OC	–
